From PubChem BioAssay
H9c2 TAG inh – inhibitors of triacylglycerol accumulation | H9c2 cells, Nile Red lipid (TAG) fluorescence; cells loaded with 200 µM oleic acid | inhibition, % at 12.5 µM | 230,000 compounds, 0.66% hits | AID 651582;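 active = pattern-corrected inhibition of lipid staining of at least 50% with the nuclear-stain viability signal not falling by more than 50%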;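 note: 0% = DMSO wells and 100% = triacsin C control wells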
Lipid droplet – modulators of hepatic lipid droplet formation; inhibition, % at 6.5 µM; AML12 mouse hepatocytes, oleate lipid droplets, BODIPY imaging; 240,000 compounds, 0.4% hits;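 active = lipid droplet intensity inhibited by at least 50%, with more than 500 cells counted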
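Assay system: AML12 hepatocytes (mouse); Probe or stimulus: oleic acid at 100 µM to induce lipid droplet formation; Dosing: compound at 6.5 µM only; Schedule: compound with oleate, overnight; Detection: fluorescence imaging, 20x objective, two fields per well; Measure: % inhibition of lipid droplet signal.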
Gli-Sufu block – antagonists of Gli-Sufu signaling. Sufu-KO-LIGHT fibroblasts, Gli luciferase reporter luminescence. 340,000 compounds, 0.74% hits. inhibition, % at 5 µM;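 active = inhibition above about 55%, limit read from the data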;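 note: 0% = DMSO-treated cells and 100% = wells with medium but no cells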
Jurkat NFkB inh – lowers PMA/ionomycin-induced NF-kB signal in Jurkat cells | PMA/ionomycin-induced NF-kB luciferase reporter, luminescence | inhibition, % at 4 µM | 330,000 compounds, 0.53% hits; in the data active = inhibition above about 50%
697 NFkB inh – lowers PMA/ionomycin-induced NF-kB signal in 697 B cells; 697 B-cell NF-kB luciferase reporter, 16 h; AID 435022; 330,000 compounds, 0.33% hits; inhibition, % at 4 µM; in the data active = inhibition above about 35%
iPSC survival up – hiPSC single-cell survival enhancement. ATPlite luminescence; 100% = ROCK inhibitor wells, 0% = DMSO. survival enhancement, % at 20 µM. 360,000 compounds, 0.044% hits. AID 602274; in the data active = survival enhancement above about 18%;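 note: cells exposed to compounds for 16 hours before the ATP read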
Jurkat NFkB conf – lowers PMA/ionomycin-induced NF-kB signal in Jurkat cells; shares compounds with Jurkat NFkB inh; 2,700 compounds, 27% hits; Jurkat NF-kB luciferase, 16 h; inhibition, % at 4 µM;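 active = inhibition reaching about 45% at 4 µM in either replicate, limit read from the data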;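 note: plate controls were PMA/ionomycin stimulated DMSO wells for no effect and unstimulated DMSO wells for full effect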
Numbers without * were called inactive; . = not tested or not shown. Shown are actives, neighbours in structure and some others; about 1.8% of the full set was active somewhere.

SMILES | H9c2 TAG inh | Lipid droplet | Gli-Sufu block | Jurkat NFkB inh | 697 NFkB inh | iPSC survival up | Jurkat NFkB conf
CCOCCCNC(=O)c1cn(C)c2ccc(S(=O)(=O)N3CCCC3)cc2c1=O | . | -1 | 1 | -7 | 17 | 0 | .
COc1ccc(C2C(C(=O)Nc3cc(OC)c(OC)c(OC)c3)c3ccccc3C(=O)N2C)cc1 (stereo unspecified) | 40 | -116 | 1 | 75* | -70 | 0 | 22
N#Cc1c(/N=C/c2ccc(Br)s2)sc2c1CCC2 | 17 | -2 | 18 | . | . | 1 | .
CCOc1ccc(Nc2nc(N)nc(CCl)n2)cc1 | 72* | 2 | 9 | 59* | -11 | -1 | 10
CCOC(=O)c1cnc2cc(-c3ccc(Cl)cc3)nn2c1N | . | . | -82 | -108 | -152 | 1 | .
Cc1sc2ncnc(NC3CCN(Cc4ccccc4)CC3)c2c1C | -46 | 0 | 78* | 53* | -12 | 0 | 43
CCOC(=O)c1ccc(NC(=O)COc2ccc(S(=O)(=O)N3CCCC3)cc2)cc1 | . | 0 | 0 | 11 | 3 | 0 | .
COc1ccc(OC)c(S(=O)(=O)N2CCC(C(=O)NC3CCCCCC3)CC2)c1 | . | 2 | 2 | -2 | 2 | -1 | .
CCCCn1c(=S)[nH]c2cc(S(=O)(=O)N3CCOCC3)ccc21 | -13 | . | 6 | 21 | 8 | 0 | .
COC(=O)c1c(-c2ccccc2)csc1NC(=O)c1ccco1 | . | . | -87 | -153 | -219 | -4 | -69
Cc1ccc(C(C(=O)NC2CCCC2)N(C(=O)c2csnn2)C2CCCC2)o1 (stereo unspecified) | . | . | -6 | 3 | -1 | 1 | .
NC(=O)c1ccsc1NC(=O)CCS(=O)(=O)c1ccc(Cl)cc1 | -3 | . | 0 | -6 | -24 | 1 | .
CCCCN(CCCC)C(=O)CN(C)S(=O)(=O)c1ccc2c(c1)n(C)c(=O)c(=O)n2C | . | 20 | 3 | 15 | 14 | 2 | .
CCCCNC(=O)C1c2ccccc2OCC(=O)N1CCc1ccc(OC)c(OC)c1 (stereo unspecified) | . | . | . | . | . | 0 | .
c1ccc(N2CCN(c3cnc4ccccc4n3)CC2)cc1 | . | 9 | 4 | -152 | -185 | 0 | -98
COc1ccc(-c2cc(=O)oc3cc4occ(C)c4cc23)cc1 | . | . | -3 | -10 | 1 | 1 | .
Cc1ccc(C(=O)c2sc3nsc(C)c3c2N)cc1 | 6 | 4 | 3 | -157 | -212 | 2 | -114
C=CCSc1nc2ccccc2n1C(=O)/C=C/c1cc(OC)c(OC)c(OC)c1 | . | . | 48 | 64* | -64 | -3 | 40
Cc1cccc(-n2ncc3c2CCCC3NC(=O)c2ccncc2)c1C (stereo unspecified) | -11 | . | . | . | . | 2 | .
CN(Cc1ccc(F)cc1)C(=O)CNC(=O)C1CCCCC1 | 1 | -8 | 5 | 0 | 9 | 0 | .
O=C(NN1CCOCC1)c1cccc(COc2cccc(Br)c2)c1 | 18 | 15 | -40 | 6 | -63 | 0 | .
O=C1CC(c2cccc(Cl)c2)c2cc3c(cc2N1)CCC3 (stereo unspecified) | . | . | 3 | 56* | -60 | -3 | 35
COc1ccc(CCNC(=O)c2ccc3c(c2)OCCO3)cc1 | 4 | 1 | -46 | -33 | -28 | 2 | .
N#CC(c1nc2ccccc2nc1OCCO)S(=O)(=O)c1ccccc1 (stereo unspecified) | 7 | -5 | 5 | -10 | 20 | 0 | .
CC1=C2C3OC(=O)C(C)[C@@H]3CC[C@](C)(O)C2C2C3C4C5(C12)[C@H]1OC(=O)[C@@H](C)C1CC[C@]4(C)O[C@]5(C)[C@@H]3O (stereo partly specified) | . | -5 | -5 | 9 | 3 | -2 | .
SMILES | H9c2 TAG inh | Lipid droplet | Gli-Sufu block | Jurkat NFkB inh | 697 NFkB inh | iPSC survival up | Jurkat NFkB conf
Cc1ccc(NC(=O)Cn2cc(C(=O)C3CC3)c3ccccc32)cc1 | . | 46 | -11 | 5 | -8 | 0 | .
COc1ccc(C2c3ccc4ccccc4c3Oc3ncn(CCN(C)C)c(=N)c32)cc1 (stereo unspecified) | . | -20 | 15 | 51* | 19 | -1 | 4
Cc1cccc(-c2noc(-c3ccc(Cl)cc3[N+](=O)[O-])n2)c1 | 3 | 18 | -98 | -161 | -187 | -2 | -103
CCOC(=O)C(NC(=O)c1cccnc1)(Nc1cccc(C)n1)C(F)(F)F (stereo unspecified) | -51 | -2 | -7 | -8 | -64 | 0 | .
Cn1cccc1C(=O)C(=O)Nc1cccc(Cl)c1Cl | 7 | . | -64 | -151 | -185 | 0 | -64
CCOC(=O)/C(C#N)=C(C)/C=C1\Sc2ccccc2N1CC | . | 0 | -38 | -58 | -87 | 1 | .
CCOC(=O)Cc1csc(NC(=O)CSc2nccn2C)n1 | -2 | -2 | -7 | -5 | -31 | 0 | .
CC1CCCN(C(=S)NC2CCCC2)C1 (stereo unspecified) | -5 | 15 | -1 | 13 | -22 | 3 | .
CC1CCCN(C(=O)COC(=O)c2cccc(NS(=O)(=O)c3ccccc3)c2)C1 (stereo unspecified) | -2 | . | -7 | 6 | -3 | 0 | .
CCc1cccc(C)c1N=Cc1c(O)c2ccccc2oc1=O | . | 1 | 28 | 1 | -4 | 0 | .
CC(=Nc1ccc(O)cc1)c1sc2ccccc2c1O | -24 | 12 | -52 | -134 | -196 | -3 | .
COc1cccc(C2CC(=O)Nc3cc4c(cc32)CCC4)c1 (stereo unspecified) | 7 | -10 | 25 | 61* | -56 | -3 | 51*
CSc1ccc(CN2CCC(C)(Oc3ccccc3)C2)cc1 (stereo unspecified) | -17 | . | . | . | . | -1 | .
COc1ccc(-c2cc(-c3ccccc3)n[nH]2)c(O)c1 | 12 | 14 | -18 | -121 | -124 | -1 | .
CCOC(=O)c1ccc(NC(=O)C2CC3CCC2C3)cc1 (stereo unspecified) | 18 | . | -92 | -154 | -164 | -1 | -116
O=C1CC(c2cccnc2)c2cc3c(cc2N1)OCO3 (stereo unspecified) | -11 | 21 | 3 | 2 | -1 | -2 | .
CC(=O)OCC(O)C1(O)CCC2C3CCC4=CC(=O)CCC4(C)C3C(O)CC21C (stereo unspecified) | . | . | . | . | . | -1 | .
COc1ccc(NC(=S)NNC(=O)c2ccccc2OC(F)F)cc1 | . | 14 | 4 | 53* | -41 | -2 | 27
CC(=O)c1ccc(S(=O)(=O)Nc2ccc(-n3c(C)nc4ccccc4c3=O)cc2)cc1 | -20 | . | 7 | -4 | 3 | 1 | .
Cc1c(C(=O)N2CCN(C3CCS(=O)(=O)C3)CC2)oc2c(F)cccc12 (stereo unspecified) | 7 | . | -12 | 7 | 9 | 6 | .
O=C(Nc1cccnc1)c1cc2c(ccc3ccccc32)o1 | . | 0 | -108 | -165 | -5 | -2 | -115
O=[N+]([O-])c1ccc(CSC2=NCCN2)cc1 | 33 | -8 | -11 | 0 | 4 | 4 | .
O=C(N/C=C/c1ccccc1)c1ccccc1 | 31 | . | . | -176 | -196 | -1 | 15
COC(=O)c1ccccc1NC1=C/C(=N\S(=O)(=O)c2cccs2)c2ccccc2C1=O | 10 | -12 | -17 | 52* | 17 | -4 | 66*
Cc1cc(NCCN2CCOCC2)n2ncc(-c3ccccc3)c2n1 | 1 | . | -75 | -179 | -139 | 0 | -88
O=C(Nc1ccc2ccccc2c1)c1cnccn1 | . | 0 | -59 | -184 | -220 | 1 | -108
CC(=O)Nc1ccc(/C=C/c2nc3ccccc3o2)cc1 | . | . | -94 | -150 | -145 | -1 | -100
